The nature of data set [1]: Cytotoxicity against human BGC823 cells measured after 72 hrs by MTT assay. The note with it: BGC-823, 72 h. Format: functional, cell-based. The procedure, abridged:
(§1)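 Cells were exposed to serial dilutions of compound from 1.00 to 100 μg/mL for 72 h. MTT (400 μg/mL) was then added for 4 h, replaced with DMSO, and absorbance was read at 540 nm. Cantharidin was the positive control.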

A short description of data set [2]: Cytotoxicity against human HCT116 cells measured after 72 hrs by MTT assay. Format: functional, cell-based. The note with it: HCT-116, 72 h. Summed up:
as §1

Data set [3] in a line: Cytotoxicity against human HepG2.2.15 cells after 72 hrs by MTT assay. To be noted: HepG2 2.2.15, 72 h. Format: functional, cell-based. The procedure, abridged:
as §1

The subject of data set [4] is Hepatitis B virus. The data set is described as follows: Antiviral activity against Hepatitis B virus infected human HepG2.2.15 cells assessed as inhibition of HBeAg secretion measured after 96 hrs by ELISA. In kind it is functional. To be noted: HepG2.2.15, 96 h. Summed up: (§2)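 HepG2.2.15 cells, stably transfected with the HBV genome, were grown for 24 h in DMEM with 10% FBS, 100 μg/mL G418 and penicillin/streptomycin at 37 °C under 5% CO2. Compounds diluted in culture medium were then added for 96 h. HBeAg or HBsAg in the collected medium was measured by ELISA. Adefovir dipivoxil was the positive control. Data are mean ± SD, n = 3.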

Data set [5] deals with Hepatitis B virus. In words: Antiviral activity against Hepatitis B virus infected human HepG2.2.15 cells assessed as inhibition of HBsAg secretion measured after 96 hrs by ELISA. Format: functional. The note with it: HepG2.2.15, 96 h. Summed up: as §2
Data set [6] can be described thus: Selectivity index, ratio of CC50 for human HepG2.2.15 cells to IC50 for inhibition of HBeAg secretion in Hepatitis B virus infected human HepG2.2.15 cells. Format: functional. The procedure, abridged: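 SI is CC50 in HepG2.2.15 cells divided by IC50 for HBeAg inhibition, the latter measured by ELISA of medium after 96 h of compound treatment. Values are from triplicate determinations.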

Data set [7] in a line: Toxicity against human HepG2.2.15 cells infected with HBV after 72 hrs by MTT assay. Format: cell-based, HepG2 2.2.15. The procedure, abridged: as §1

SMILES strings stand for the structures.

Turning to `C[C@]12C(=O)NC(=O)[C@H]1[C@@H]1CC[C@H]2O1`, the IC50 in data set [1], in data set [2] and in data set [3] was over 10 µM throughout.
For the compound `C[C@]12C(=O)N(CCCO)C(=O)[C@H]1[C@@H]1CC[C@H]2O1`, the IC50 in data set [1], in data set [2] and in data set [3] was over 10 µM in each case.
As to `CNC(=O)CCCN1C(=O)[C@H]2[C@@H]3CC[C@@H](O3)[C@@]2(C)C1=O`, the IC50 in data set [1], in data set [2] and in data set [3] was over 10 µM throughout.
As to `C[C@@]12C(=O)NC(=O)[C@]1(C)[C@H]1CC[C@@H]2O1`, the IC50 is 42 µM in the data set on Hepatitis B virus [4]; over 10 µM in data set [1]; over 260 µM in the data set with Hepatitis B virus [5]; over 10 µM in data set [2]; over 10 µM in data set [3]. For the same compound, the “Ratio CC50/IC50” value in data set [6] turned out to be 6.7. This compound also came in with a CC50 at 72 h in data set [7] of 280 µM.
As for `C[C@@]12C(=O)N(CCC(N)=O)C(=O)[C@]1(C)[C@H]1CC[C@@H]2O1`, the IC50 in data set [1], in data set [2] and in data set [3] was over 10 µM each time.
As to `C[C@@]12C(=O)N(CCCO)C(=O)[C@]1(C)[C@H]1CC[C@@H]2O1`, the IC50 in data set [1], in data set [2] and in data set [3] was over 10 µM each time.
Consider `CC(=O)CN1C(=O)[C@@]2(C)[C@@H]3CC[C@@H](O3)[C@@]2(C)C1=O`, for which the IC50 in data set [1], in data set [2] and in data set [3] was over 10 µM each time.
Regarding `C[C@]12C(=O)N(CC(N)=O)C(=O)[C@H]1[C@@H]1CC[C@H]2O1`, the IC50 in data set [1], in data set [2] and in data set [3] was over 10 µM throughout.
Regarding `C[C@@]12C(=O)NC(=O)[C@]1(CO)[C@H]1CC[C@@H]2O1`, the IC50 in data set [1], in data set [2] and in data set [3] was over 10 µM throughout.
For `CN1C(=O)[C@@]2(C)[C@@H]3CC[C@@H](O3)[C@@]2(CO)C1=O`, the IC50 in data set [1], in data set [2] and in data set [3] was over 10 µM in each case.
Consider `C[C@@]12C(=O)N(CCO)C(=O)[C@]1(CO)[C@H]1CC[C@@H]2O1`, for which the IC50 in data set [1], in data set [2] and in data set [3] was over 10 µM each time.
As to `C[C@@]12C(=O)N(CCO)C(=O)[C@]1(C)[C@H]1CC[C@@H]2O1`, the IC50 was 62 µM in the data set on Hepatitis B virus [4]; over 10 µM in data set [1]; over 210 µM in the data set on Hepatitis B virus [5]; over 10 µM in data set [2]; over 10 µM in data set [3]. Further, in data set [7], the CC50 at 72 h is over 420 µM.
Take `C[C@@]12C(=O)N(CCCO)C(=O)[C@]1(CO)[C@H]1CC[C@@H]2O1`: the IC50 in data set [1], in data set [2] and in data set [3] was over 10 µM throughout.
For the compound `CNC(=O)CCCN1C(=O)[C@@]2(C)[C@@H]3CC[C@@H](O3)[C@@]2(C)C1=O`, the IC50 in data set [1], in data set [2] and in data set [3] was over 10 µM each time.
In the case of `C[C@@]12C(=O)N(CCc3ccc(O)cc3)C(=O)[C@]1(C)[C@H]1CC[C@@H]2O1`, the IC50 is 58 µM in the data set on Hepatitis B virus [4]; over 10 µM in data set [1]; over 160 µM in the data set with Hepatitis B virus [5]; over 10 µM in data set [2]; over 10 µM in data set [3]. Besides, the CC50 at 72 h in data set [7] was over 320 µM.
For `C[C@@]12C(=O)N(CCCN3C(=O)[C@@]4(C)[C@@H]5CC[C@@H](O5)[C@@]4(C)C3=O)C(=O)[C@]1(C)[C@H]1CC[C@@H]2O1`, the IC50 in data set [1], in data set [2] and in data set [3] was over 10 µM in each case.
In the case of `C[C@@]12C(=O)N(CCCCN3C(=O)[C@@]4(C)[C@@H]5CC[C@@H](O5)[C@@]4(C)C3=O)C(=O)[C@]1(C)[C@H]1CC[C@@H]2O1`, the half-inhibitory concentration (IC50) in the data set on Hepatitis B virus [4] was 19 µM; in data set [1], over 10 µM; in the data set on Hepatitis B virus [5], over 110 µM; in data set [2] it was over 10 µM; in data set [3] it was over 10 µM. This compound also showed a CC50 at 72 h in data set [7] of over 220 µM.
`CC(C)(C)C(=O)OCOP(=O)(COCCn1cnc2c(N)ncnc21)OCOC(=O)C(C)(C)C` [ADEFOVIR DIPIVOXIL]: the IC50 in the data set on Hepatitis B virus [4] came out at 290 µM; in the data set on Hepatitis B virus [5], 270 µM. For the same compound, the CC50 at 72 h in data set [7] is over 400 µM.
Take `C[C@@]12C(=O)N(CC(N)=O)C(=O)[C@]1(C)[C@H]1CC[C@@H]2O1`: the IC50 in data set [1], in data set [2] and in data set [3] was over 10 µM each time.

The values are drawn from ChEMBL document CHEMBL3865831, “Cantharimide and Its Derivatives from the Blister Beetle Mylabris phalerata Palla” (J Nat Prod, 2016).
